Measurements from PubChem BioAssay.
The source made the active and inactive calls.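 How the source made its calls, unless noted: active means GFP response above 150% of the DMSO level; inconclusive means fewer than 70 events counted for a yeast strain; inactive means the rest.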

Tests used:
[1] = RPL19A-GFP modulators, yeast TOR pathway, confirmation, cell-based, S. cerevisiae, flow cytometry, cherry picks, mother/daughter gates (AID 2270;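 active means GFP response below 50% of the DMSO control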); details: S. cerevisiae RPL19A-GFP strain, 3 h, at 10 µM, stronger effect = lower value, 100 = same GFP as DMSO wells
[2] = LAP4-GFP expression modulators in yeast, confirmation, cell-based, cherry picks, flow cytometry, mother/daughter gates (AID 2271;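 active means GFP response above 150% of the DMSO control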;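 further: ratio of sample to DMSO plate mean so 100% equals DMSO level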); details: S. cerevisiae LAP4-GFP strain, 3 h, at 10 µM, stronger effect = higher value, 100 means same as DMSO control
In short: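 System – GFP-fusion yeast strain · Amount – 0.2 OD600 cells · Buffer or medium – SC growth medium · Dosing – single test-compound dose, 10 µM final · Schedule – 3 h treatment at 30 °C with rotation · Detection – GFP by flow cytometry · Read-out – per-gate (all, mother, daughter) GFP response vs DMSO · Benchmarks – positive rapamycin (400 ng/mL), negative DMSO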

[3] = modulators of MEP2-GFP levels in yeast, confirmation, S. cerevisiae, flow cytometry GFP, cherry picks (AID 2272;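 active means GFP response above 150% of the DMSO control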;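 further: ratio of well signal to plate DMSO mean so 100% equals DMSO level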); details: S. cerevisiae MEP2-GFP strain, 3 h, at 10 µM, stronger effect = higher value
[4] = AGP1-GFP expression modulators, hit retest, confirmation, cell-based, flow cytometry, S. cerevisiae, cherry picks (AID 2273);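 further: median GFP channel fluorescence over the whole cell population gate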; details: S. cerevisiae AGP1-GFP strain, 3 h, at 10 µM
[5] = modulators of CIT2-GFP expression in yeast, confirmation, S. cerevisiae, GFP fusion, cherry picks, mother/daughter gates (AID 2274); details: S. cerevisiae CIT2-GFP strain, flow cytometry, 3 h, at 10 µM, stronger effect = higher value
[6] = measured here: daughter cell gate
[7] = measured here: mother cell gate
[8] = measured here: daughter cell gate response
[9] = measured here: mother cell gate response

Row | SMILES | GFP response vs DMSO [1] | GFP response vs DMSO [1, 6] | GFP response vs DMSO [1, 7] | GFP response relative to DMSO [2] | GFP response relative to DMSO [2, 8] | GFP response relative to DMSO [2, 9] | GFP response vs DMSO [3] | GFP response, % of DMSO [4] | GFP response, % of DMSO [5] | GFP response, % of DMSO [5, 6] | GFP response, % of DMSO [5, 7]
1 | COc1ccc(C(=O)ON=C2CCN(c3ccc([N+](=O)[O-])cc3)CC2)cc1 | 97.6% (inactive) | 97.5% | 97.6% | 117% (inactive) | 107% | 118% | 97.5% (inactive) | 76.1% (inactive) | 108% (inactive) | 104% | 108%
2 | Brc1cc(Br)c2nc(-c3cccs3)ccc2c1 | 97.4% (inactive) | 99.1% | 96.7% | 99.5% (inactive) | 99.1% | 98.4% | 101% (inactive) | 98.2% (inactive) | 100% (inactive) | 97.4% | 99.3%
3 | COc1ccc(CC2=CC(=O)c3ccccc3C2=O)cc1 | 99.7% (inactive) | 99.3% | 99.3% | 101% (inactive) | 99.3% | 102% | 104% (inactive) | 94.5% (inactive) | 96.4% (inactive) | 96.4% | 94.5%
4 | Cn1cc(/C=C/c2cc[n+](C)cc2)c2cc(F)ccc21 | 102% (inactive) | 102% | 102% | 115% (inactive) | 117% | 116% | 134% (inactive) | 103% (inactive) | 115% (inactive) | 116% | 114%
5 | CN1CCc2c(sc3c2C(=O)NC(c2ccc4c(c2)OCO4)N3)C1 (stereo not drawn) | 98.4% (inactive) | 99.8% | 98.5% | 96.5% (inactive) | 95% | 98.5% | 106% (inactive) | 102% (inactive) | 102% (inactive) | 102% | 99.1%
6 | CCCc1cc(N2CCN(c3ccccn3)CC2)n2nc(C)c(-c3ccccc3)c2n1 | 104% (inactive) | 101% | 104% | 142% (inactive) | 147% | 140% | 160% (inactive) | 109% (inactive) | 153% (active) | 154% | 148%
7 | CCOC(=O)C(N)CSC1CC(=O)N(c2ccc(C(=O)OC)cc2)C1=O (stereo not drawn) | 98% (inactive) | 98.4% | 98.7% | 102% (inactive) | 102% | 101% | 100% (inactive) | 98.1% (inactive) | 98.3% (inactive) | 99.1% | 97.3%
8 | NC1=NC(=O)C(CC(=O)c2ccc(Cl)cc2)S1 (stereo not drawn) | 99.9% (inactive) | 100% | 99.8% | 106% (inactive) | 99.3% | 107% | 102% (inactive) | 96.7% (inactive) | 96.4% (inactive) | 96.4% | 94.5%
9 | COc1ccc(C2CC(c3ccccc3)=NN2S(=O)(=O)c2ccccc2)cc1 (stereo not drawn) | 101% (inactive) | 102% | 101% | 113% (inactive) | 110% | 112% | 146% (inactive) | 104% (inactive) | 141% (inactive) | 143% | 136%
10 | CCc1nnc(NC(=O)c2ccc(S(=O)(=O)N(C)Cc3ccccc3)cc2)o1 | 99% (inactive) | 99.5% | 98.5% | 103% (inactive) | 106% | 103% | 104% (inactive) | 103% (inactive) | 103% (inactive) | 99.7% | 105%
11 | c1cc2c(cc1C1CCCCC1)c1c3n2CCCNC3CCC1 (stereo not drawn) | 101% (inactive) | 99% | 100% | 101% (inactive) | 102% | 102% | 111% (inactive) | 105% (inactive) | 100% (inactive) | 96.5% | 98.7%
12 | O=C(COC(=O)CCc1nc2ccccc2s1)Nc1nc(-c2ccccc2)cs1 | 101% (inactive) | 100% | 100% | 96.2% (inactive) | 98.7% | 97.2% | 100% (inactive) | 101% (inactive) | 102% (inactive) | 98.1% | 103%
13 | CCOc1ccccc1N1CCN(C(=O)c2ccccc2)CC1 | 97.6% (inactive) | 98.5% | 98.8% | 101% (inactive) | 101% | 103% | 102% (inactive) | 101% (inactive) | 101% (inactive) | 100% | 99.1%
14 | N#C/C(=C\c1c(N2CCCCCC2)nc2ccccn2c1=O)C(=O)NC1CCS(=O)(=O)C1 (stereo not drawn) | 99.9% (inactive) | 101% | 99.7% | 105% (inactive) | 107% | 103% | 116% (inactive) | 98.7% (inactive) | 109% (inactive) | 111% | 108%
15 | Cc1c(O)nc(SC2CC(=O)N(c3ccccc3)C2=O)[nH]c1=O (stereo not drawn) | 96.4% (inactive) | 96.5% | 96.7% | 109% (inactive) | 101% | 107% | 99.5% (inactive) | 97.1% (inactive) | 96.4% (inactive) | 98.3% | 96.8%
16 | CC1CN(c2nc3ccccn3c(=O)c2/C=C(\C#N)C(N)=O)CC(C)O1 (stereo not drawn) | 97.8% (inactive) | 97.3% | 95.8% | 96.5% (inactive) | 99% | 95.4% | 106% (inactive) | 99.5% (inactive) | 101% (inactive) | 99.3% | 103%
17 | Clc1ccc(-n2nnnc2Sc2ncnc3sccc23)cc1 | 100% (inactive) | 98.4% | 98.8% | 131% (inactive) | 123% | 130% | 131% (inactive) | 115% (inactive) | 106% (inactive) | 105% | 105%

Row | SMILES | GFP response vs DMSO [1] | GFP response vs DMSO [1, 6] | GFP response vs DMSO [1, 7] | GFP response relative to DMSO [2] | GFP response relative to DMSO [2, 8] | GFP response relative to DMSO [2, 9] | GFP response vs DMSO [3] | GFP response, % of DMSO [4] | GFP response, % of DMSO [5] | GFP response, % of DMSO [5, 6] | GFP response, % of DMSO [5, 7]
18 | COc1cccc2c1Oc1ncccc1N(C(=O)CCC(=O)NCc1ccc(F)cc1)C2 | 98% (inactive) | 98.1% | 98.2% | 101% (inactive) | 101% | 99.3% | 102% (inactive) | 96.6% (inactive) | 105% (inactive) | 105% | 104%
19 | Cc1ccc2nc(Cl)c3nnnn3c2c1 | 66.6% (inactive) | 58.4% | 56.7% | 281% (active) | 153% | 270% | 152% (inactive) | 109% (inactive) | 82.8% (inactive) | 84.8% | 72.3%
20 | COC(=O)COc1ccc(S(=O)(=O)N2CCc3ccccc3C2)cc1 | 101% (inactive) | 100% | 103% | 101% (inactive) | 102% | 101% | 97.8% (inactive) | 99.4% (inactive) | 99.1% (inactive) | 96.5% | 101%
21 | O=C(Nc1nc(-c2ccccc2Cl)cs1)c1cccnc1 | 100% (inactive) | 94.7% | 99.2% | 97.4% (inactive) | 95.6% | 99.3% | 100% (inactive) | 89.1% (inactive) | 99.1% (inactive) | 94.8% | 97.7%
22 | CCNc1nc(-c2ccc(Cl)cc2)cs1 | 101% (inactive) | 100% | 101% | 93.8% (inactive) | 97.2% | 96.2% | 102% (inactive) | 97.8% (inactive) | 104% (inactive) | 101% | 106%
23 | COc1ccccc1C(=O)N1CCN(c2cccc(Cl)c2)CC1 | 97.2% (inactive) | 98.9% | 95.8% | 102% (inactive) | 102% | 99.3% | 100% (inactive) | 95.6% (inactive) | 96.9% (inactive) | 99.1% | 95%
24 | CCOc1ccc(-c2noc(-c3cccnc3)n2)cc1OC | 97.2% (inactive) | 97.1% | 96.4% | 99.2% (inactive) | 99.2% | 98.3% | 100% (inactive) | 95.6% (inactive) | 104% (inactive) | 103% | 98.5%
25 | CCCn1c(=O)c(C(=O)Nc2ccccc2)c(O)c2ccccc21 | 96.7% (inactive) | 96.4% | 95.6% | 100% (inactive) | 97.5% | 98.4% | 99.3% (inactive) | 96.6% (inactive) | 98.6% (inactive) | 95.8% | 97.1%
26 | COc1cc(NC(=O)c2cc3ccccc3o2)ccc1NC(=O)c1ccco1 | 99% (inactive) | 97.9% | 98.9% | 96.7% (inactive) | 97.6% | 96.1% | 102% (inactive) | 94.1% (inactive) | 104% (inactive) | 105% | 103%
27 | CC(C)(C)n1nc(-c2ccc(Cl)cc2)c2c(N)ncnc21 | 44.2% (active) | 39.7% | 45.6% | 191% (active) | 172% | 195% | 118% (inactive) | 106% (inactive) | 44.4% (inactive) | 46.1% | 42.4%
28 | COc1ccc(C2CC(c3c(-c4ccccc4)c4cc(Cl)ccc4[nH]c3=O)=NN2S(C)(=O)=O)cc1OC (stereo not drawn) | 99.6% (inactive) | 101% | 98.5% | 91.5% (inactive) | 92.8% | 89.7% | 96.2% (inactive) | 98.3% (inactive) | 99.7% (inactive) | 99.1% | 98.5%
29 | O=c1[nH]n(Cc2ccccc2)c2ccccc12 | 97.6% (inactive) | 97.8% | 97.8% | 103% (inactive) | 102% | 103% | 102% (inactive) | 98.7% (inactive) | 96.4% (inactive) | 96.4% | 94.5%
30 | CCN(CC)CCCN(Cc1cc2cc3c(cc2[nH]c1=O)OCO3)C(=S)Nc1ccccc1 | 87.4% (inactive) | 74.2% | 80.4% | 135% (inactive) | 104% | 131% | 139% (inactive) | 133% (inactive) | 126% (inactive) | 103% | 120%
31 | COc1ccc(COC(=O)c2n[nH]c3ccccc23)cc1F | 98.4% (inactive) | 96.7% | 98.2% | 97.4% (inactive) | 98.7% | 99.3% | 102% (inactive) | 95% (inactive) | 106% (inactive) | 108% | 104%
32 | CCN(CC)Cc1c(O)ccc2c(C)c(CC(=O)OC)c(=O)oc12 | 103% (inactive) | 101% | 100% | 101% (inactive) | 97.5% | 102% | 103% (inactive) | 106% (inactive) | 100% (inactive) | 99.2% | 95.6%
33 | O=C(CSc1nnc(-c2ccccn2)n1Cc1ccccc1)N1CCOCC1 | 103% (inactive) | 102% | 102% | 105% (inactive) | 107% | 105% | 108% (inactive) | 101% (inactive) | 104% (inactive) | 105% | 105%
